Reference: ChEMBL document CHEMBL1926598, “Synthesis, anti-inflammatory activity and ulcerogenic liability of novel nitric oxide donating/chalcone hybrids” (Bioorg Med Chem, 2012)

Assays:
Rattus norvegicus [1] = experiment: Antiinflammatory activity in albino rat assessed as inhibition of carrageenan-induced paw edema at 100 mg/kg, po administered 30 mins prior to challenge measured after 2 hrs relative to untreated control; assay type: functional
In short: (§1)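 Adult male albino rats (120–140 g), groups of four, fasted 24 h with water allowed. Test compound suspended in 0.5% w/v CMC in water, given orally at 100 mg/kg; controls received CMC alone. After 30 min, 0.1 mL of 1% carrageenan in saline injected subplantar into right hind paw, saline into left. Paw thickness measured by caliper; % inhibition = [(VR−VL)control − (VR−VL)treated]/(VR−VL)control ×100; one-way ANOVA versus control.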

Rattus norvegicus [2] = experiment: Gastric toxicity in albino rat assessed as vasodilation of blood capillaries at 100 mg/kg, po after 5 hrs by hematoxylin and eosin staining; assay type: organism-based; parameters: dose 100 mg/kg, route oral; conditions: in vivo
In short: (§2)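 Stomach sections from control and treated rats were dewaxed and hydrated through graded alcohols. They were stained with haematoxylin 5–7 min, differentiated 5–10 s in 1% HCl in 70% alcohol, then stained with 1% eosin for 10 min. Mucosa of the fundic stomach was examined by light microscopy.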

[3] = Induction of nitric oxide release at 0.1 mM after 5 hrs in phosphate buffer at pH 7.4 by Griess assay; assay type: physicochemical; conditions: pH 7.4, 5 h, 100 µM
In short: (§3)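 Compound at a final 10^-4 M with 0.5 mM N-acetylcysteine in phosphate buffer pH 7.4 at 37 °C. Reaction mixture treated with Griess reagent (sulfanilamide, N-naphthylethylenediamine, phosphoric acid), 10 min at room temperature, absorbance read at 546 nm. Sodium nitrite standards (10–80 nmol/mL) used for calibration. NO reported as mol/mol, n = 4 reaction mixtures.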

Rattus norvegicus [4] = experiment: Antiinflammatory activity in albino rat assessed as inhibition of carrageenan-induced paw edema at 100 mg/kg, po administered 30 mins prior to challenge measured after 1 hr relative to untreated control; assay type: functional; in short: as §1
[5] = Induction of nitric oxide release at 0.1 mM after 3 hrs in phosphate buffer at pH 7.4 by Griess assay; assay type: physicochemical; conditions: pH 7.4, 3 h, 100 µM; in short: as §3
[6] = Induction of nitric oxide release at 0.1 mM after 6 hrs in phosphate buffer at pH 7.4 by Griess assay; assay type: physicochemical; conditions: pH 7.4, 6 h, 100 µM; in short: as §3
Rattus norvegicus [7] = experiment: Gastric toxicity in albino rat assessed as ulcer index at 100 mg/kg, po after 5 hrs; assay type: organism-based; parameters: dose 100 mg/kg, route oral; conditions: in vivo
In short: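 Rats dosed orally at 100 mg/kg in 0.5% CMC (n = 4). Stomach lesions counted and graded by area: level I <1 mm², II 1–3 mm², III >3 mm². Ulcer index = 1×(level I count) + 2×(level II) + 3×(level III). Mean ± SEM; one-way ANOVA versus control.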

[8] = Induction of nitric oxide release at 0.1 mM after 2 hrs in phosphate buffer at pH 7.4 by Griess assay; assay type: physicochemical; conditions: pH 7.4, 2 h, 100 µM; in short: as §3
Rattus norvegicus [9] = experiment: Antiinflammatory activity in albino rat assessed as inhibition of carrageenan-induced paw edema at 100 mg/kg, po administered 30 mins prior to challenge measured after 4 hrs relative to untreated control; assay type: functional; in short: as §1
[10] = Induction of nitric oxide release at 0.1 mM after 1 hr in phosphate buffer at pH 7.4 by Griess assay; assay type: physicochemical; conditions: pH 7.4, 1 h, 100 µM; in short: as §3
[11] = Induction of nitric oxide release at 0.1 mM in 0.1 N HCl buffer at pH 1.0 by Griess assay; assay type: physicochemical; conditions: pH 1, 100 µM
In short: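 Griess procedure as at neutral pH, but in 0.1 N HCl pH 1 in place of phosphate buffer. Compound at a final 10^-4 M with N-acetylcysteine, 37 °C. Absorbance read at 546 nm against sodium nitrite standards (10–80 nmol/mL). Release expressed relative to a theoretical 1 mol NO/mol compound.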

Rattus norvegicus [12] = experiment: Antiinflammatory activity in albino rat assessed as inhibition of carrageenan-induced paw edema at 100 mg/kg, po administered 30 mins prior to challenge measured after 3 hrs relative to indomethacin; assay type: functional; parameters: scale not given: the % may be the effect or the level left
In short: (§4)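 Carrageenan paw edema in male albino rats (120–140 g, n = 4, fasted 24 h), compound 100 mg/kg po in 0.5% CMC 30 min before subplantar 1% carrageenan (0.1 mL). Percent edema inhibition at the stated hour from right minus left paw thickness versus the CMC control, then expressed as a percentage of the indomethacin (100 mg/kg) response at the same time.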

[13] = Induction of nitric oxide release at 0.1 mM after 4 hrs in phosphate buffer at pH 7.4 by Griess assay; assay type: physicochemical; conditions: pH 7.4, 4 h, 100 µM; in short: as §3
Rattus norvegicus [14] = experiment: Antiinflammatory activity in albino rat assessed as inhibition of carrageenan-induced paw edema at 100 mg/kg, po administered 30 mins prior to challenge measured after 3 hrs relative to untreated control; assay type: functional; in short: as §1
Rattus norvegicus [15] = experiment: Gastric toxicity in albino rat assessed as edema at 100 mg/kg, po after 5 hrs by hematoxylin and eosin staining; assay type: organism-based; parameters: dose 100 mg/kg, route oral; conditions: in vivo; in short: as §2
Rattus norvegicus [16] = experiment: Gastric toxicity in albino rat assessed as abnormal morphology of fundic gland at 100 mg/kg, po after 5 hrs by hematoxylin and eosin staining; assay type: organism-based; parameters: dose 100 mg/kg, route oral; conditions: in vivo; in short: as §2
Rattus norvegicus [17] = experiment: Antiinflammatory activity in albino rat assessed as inhibition of carrageenan-induced paw edema at 100 mg/kg, po administered 30 mins prior to challenge measured after 5 hrs relative to untreated control; assay type: functional; in short: as §1
Rattus norvegicus [18] = experiment: Gastric toxicity in albino rat assessed as structural damage in mucosal membrane at 100 mg/kg, po after 5 hrs by hematoxylin and eosin staining; assay type: organism-based; parameters: dose 100 mg/kg, route oral; conditions: in vivo; in short: as §2
Rattus norvegicus [19] = experiment: Gastric toxicity in albino rat assessed as loss of mucosal membrane at the area of ulceration at 100 mg/kg, po after 5 hrs by hematoxylin and eosin staining; assay type: organism-based; parameters: dose 100 mg/kg, route oral; conditions: in vivo; in short: as §2
Rattus norvegicus [20] = experiment: Antiinflammatory activity in albino rat assessed as inhibition of carrageenan-induced paw edema at 100 mg/kg, po administered 30 mins prior to challenge measured after 4 hrs relative to indomethacin; assay type: functional; parameters: scale not given: the % may be the effect or the level left; in short: as §4
Rattus norvegicus [21] = experiment: Gastric toxicity in albino rat assessed as capillary inflammatory cells appearance at 100 mg/kg, po after 5 hrs by hematoxylin and eosin staining; assay type: organism-based; parameters: dose 100 mg/kg, route oral; conditions: in vivo; in short: as §2
Rattus norvegicus [22] = experiment: Gastric toxicity in albino rat assessed as degeneration of fundic gland at 100 mg/kg, po after 5 hrs by hematoxylin and eosin staining; assay type: organism-based; parameters: dose 100 mg/kg, route oral; conditions: in vivo; in short: as §2
Rattus norvegicus [23] = experiment: Gastric toxicity in albino rat assessed as apoptotic glandular epithelial cells appearance at 100 mg/kg, po after 5 hrs by hematoxylin and eosin staining; assay type: organism-based, Epithelial cell; parameters: dose 100 mg/kg, route oral; conditions: in vivo; in short: as §2

| Compound | Activity [3] [mol/mol] | Activity [5] [mol/mol] | Activity [6] [mol/mol] | Activity [8] [mol/mol] | Activity [10] [mol/mol] | Activity [11] | Activity [13] [mol/mol] | inhibition in vivo at 100 mg/kg (Rattus norvegicus [1]) [%] | inhibition in vivo at 100 mg/kg (Rattus norvegicus [4]) [%] | UI (Rattus norvegicus [7]) | inhibition in vivo at 100 mg/kg (Rattus norvegicus [9]) [%] | Activity (Rattus norvegicus [12]) [%] | inhibition in vivo at 100 mg/kg (Rattus norvegicus [14]) [%] | inhibition in vivo at 100 mg/kg (Rattus norvegicus [17]) [%] | further results |
| --- | --- | --- | --- | --- | --- | --- | --- | --- | --- | --- | --- | --- | --- | --- | --- |
| O=C(CO[N+](=O)[O-])Nc1ccc(C(=O)/C=C/c2ccc3c(c2)OCO3)cc1 | 0.73 | 0.6 | 0.67 | 0.45 | 0.39 | Not Active | 0.64 | 45 | 38 | 3 | 55 | 79 | 61 | 54 | – |
| O=C(CO[N+](=O)[O-])Nc1ccc(C(=O)/C=C/c2ccco2)cc1 | 0.63 | 0.37 | 0.59 | 0.28 | 0.15 | Not Active | 0.59 | 36 | 34 | 7 | 40 | 61 | 48 | 39 | – |
| CC(O[N+](=O)[O-])C(=O)Nc1ccc(C(=O)/C=C/c2ccco2)cc1 (configuration not stated) | 0.11 | 0.38 | 0.09 | 0.11 | 0.09 | Not Active | 0.13 | 48 | 41 | 5.7 | 49 | 69 | 54 | 49 | – |
| O=C(COCc1c(-c2ccccc2)no[n+]1[O-])Nc1ccc(C(=O)/C=C/c2ccc(Cl)cc2)cc1 | 1.5 | 1.22 | 0.87 | 0.98 | 0.55 | Not Active | 1.295 | 48 | 38 | 1 | 75 | – | 66 | 62 | Activity (Rattus norvegicus [20]): 91%; Activity (Rattus norvegicus [21]): Non-toxic; Activity (Rattus norvegicus [18]): Non-toxic |
| O=C(COCc1c(-c2ccccc2)no[n+]1[O-])Nc1ccc(C(=O)/C=C/c2ccc3c(c2)OCO3)cc1 | 1.26 | 0.86 | 0.75 | 0.71 | 0.5 | Not Active | 0.89 | 55 | 34 | 1.3 | 72 | – | 62 | 70 | Activity (Rattus norvegicus [20]): 87% |
| COc1ccc2c(c1)c(CC(=O)O)c(C)n2C(=O)c1ccc(Cl)cc1 [INDOMETHACIN] | – | – | – | – | – | – | – | 70 | 56 | 45.5 | 83 | – | 78 | 87 | Activity (Rattus norvegicus [21]): Toxic; Activity (Rattus norvegicus [22]): Toxic; Activity (Rattus norvegicus [23]): Toxic; Activity (Rattus norvegicus [19]): Toxic |

More lines, main results first:

| Activity [3] [mol/mol] | Activity [5] [mol/mol] | Activity [6] [mol/mol] | Activity [8] [mol/mol] | Activity [10] [mol/mol] | Activity [11] | Activity [13] [mol/mol] | Compound | inhibition in vivo at 100 mg/kg (Rattus norvegicus [1]) [%] | inhibition in vivo at 100 mg/kg (Rattus norvegicus [4]) [%] | UI (Rattus norvegicus [7]) | inhibition in vivo at 100 mg/kg (Rattus norvegicus [9]) [%] | Activity (Rattus norvegicus [12]) [%] | inhibition in vivo at 100 mg/kg (Rattus norvegicus [14]) [%] | inhibition in vivo at 100 mg/kg (Rattus norvegicus [17]) [%] | further results |
| --- | --- | --- | --- | --- | --- | --- | --- | --- | --- | --- | --- | --- | --- | --- | --- |
| 0.75 | 0.54 | 0.73 | 0.37 | 0.32 | Not Active | 0.73 | O=C(CO[N+](=O)[O-])Nc1ccc(C(=O)/C=C/c2ccc(Cl)cc2)cc1 | 57 | 42 | 2.5 | 67 | 89 | 69 | 60 | Activity (Rattus norvegicus [2]): Non-toxic; Activity (Rattus norvegicus [15]): Non-toxic; Activity (Rattus norvegicus [16]): Non-toxic |
| 0.68 | 0.48 | 0.59 | 0.31 | 0.27 | Not Active | 0.66 | COc1ccc(/C=C/C(=O)c2ccc(NC(=O)CO[N+](=O)[O-])cc2)cc1 | 49 | 33 | 5.8 | 51 | 69 | 53 | 46 | – |
| 0.28 | 0.46 | 0.16 | 0.16 | 0.13 | Not Active | 0.35 | CC(O[N+](=O)[O-])C(=O)Nc1ccc(C(=O)/C=C/c2ccc(Cl)cc2)cc1 (configuration not stated) | 55 | 45 | 3.5 | 61 | 80 | 62 | 56 | Activity (Rattus norvegicus [18]): Toxic; Activity (Rattus norvegicus [19]): Toxic |
| 0.15 | 0.37 | 0.14 | 0.12 | 0.11 | Not Active | 0.17 | COc1ccc(/C=C/C(=O)c2ccc(NC(=O)C(C)O[N+](=O)[O-])cc2)cc1 (configuration not stated) | 46 | 43 | 8 | 43 | 65 | 50 | 35 | – |
| 0.15 | 0.4 | 0.12 | 0.14 | 0.1 | Not Active | 0.28 | CC(O[N+](=O)[O-])C(=O)Nc1ccc(C(=O)/C=C/c2ccc3c(c2)OCO3)cc1 (configuration not stated) | 40 | 45 | 4 | 54 | 77 | 59 | 53 | – |
